# Compound activity as filed in PubChem.
# This is a sample that favours compounds with a hit; in the whole collection about 5.8% have one here.
# GASC1 inh: inhibitors of human demethylase GASC-1 KDM4C; GST-KDM4C 2-372, H3K9me3 peptide, LANCE TR-FRET; AID 720574; actives 0.15% (n = 96,000); inhibition, % at 12.5 µM; Q9H3R0;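 active = mean replicate inhibition above about 25%, with at least 55% of replicates also reaching it, limit read from the data, passing the limit was not always enough; inconclusive = only one of those two conditions met; inactive = neither condition met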
# Target sequence (Q9H3R0 2-372 limits assumed): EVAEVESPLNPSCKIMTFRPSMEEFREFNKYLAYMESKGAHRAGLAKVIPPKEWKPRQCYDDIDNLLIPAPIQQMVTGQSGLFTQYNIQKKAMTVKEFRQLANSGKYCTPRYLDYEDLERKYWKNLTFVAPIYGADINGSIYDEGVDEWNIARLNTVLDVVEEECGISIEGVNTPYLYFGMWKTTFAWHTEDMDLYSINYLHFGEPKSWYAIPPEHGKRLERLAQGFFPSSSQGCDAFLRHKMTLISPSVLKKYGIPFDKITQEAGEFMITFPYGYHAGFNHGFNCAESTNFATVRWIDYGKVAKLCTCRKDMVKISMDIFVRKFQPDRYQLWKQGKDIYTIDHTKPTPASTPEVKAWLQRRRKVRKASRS
#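 material = GST-tagged GASC-1 (JMJD2C) catalytic fragment, aa 2-372 | amount = enzyme final amount 10 nM | medium = HEPES buffer, pH 7.5, plus ascorbate | also added = H3K9me3 peptide substrate, Fe(II), 2-oxoglutarate | dosing = single dose | times = 30 min demethylation and 1 h detection at room temperature | detection = LANCE TR-FRET | read-out basis = Fall in 671/618 emission ratio as inhibition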
# T cruzi growth-1: T. cruzi proliferation inhibition | T. cruzi beta-gal in NIH3T3, GalScreen luminescence, 90 h | inhibition, % at 8.34 µM | actives 5.9% (n = 77,000) | AID 624255;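 active = mean inhibition above about 93%, with at least 55% of replicates each passing it, limit read from the data, passing the limit was not always enough; inconclusive = only one of those two conditions holds; inactive = neither condition holds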
# IDH1 mut inh: blocks human IDH1 R132H reductase activity. diaphorase/resazurin fluorescence, 60 min. actives 0.18% (n = 70,000). inhibition, % at 10 µM; in the data active = inhibition above about 34%; inconclusive = no clear call, values can overlap the other calls; inactive = below about 11%;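 note: 0% = DMSO and 100% = no enzyme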
# Pf Dd2 inh: inhibitors of Plasmodium falciparum Dd2 growth; P. falciparum Dd2 growth, SYBR Green, 72 h; active compounds read low; activity change, % at 10 µM; AID 1159554; actives 2.3% (n = 94,000); in the data active = activity change below about -80%; inconclusive = no clear call, values can overlap the other calls
# T cruzi growth-2: inhibitors of T. cruzi proliferation; shares compounds with T cruzi growth-1; T. cruzi beta-gal in NIH3T3, GalScreen luminescence, 90 h; inhibition, % at 8.35 µM; actives 72% (n = 5,600); AID 651739;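 active = mean replicate inhibition above about 95% and at least 55% of replicates individually reaching it, limit read from the data; inconclusive = only one of the two criteria is met; inactive = neither criterion is met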
# T cruzi growth-3: Trypanosoma cruzi proliferation inhibition; inhibition, % at 2.09 µM; AID 651740; shares compounds with T cruzi growth-1; T. cruzi beta-gal in NIH3T3, GalScreen luminescence, 90 h; actives 21% (n = 5,600);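 active = mean inhibition above about 95%, with at least 55% of replicates also reaching it, limit read from the data; inconclusive = meets just one of the two conditions; inactive = meets neither condition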;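 note: plate controls were neutral control median for no effect and positive control median for full effect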
# NIH3T3 tox: kills mouse NIH/3T3 fibroblasts. cytotoxicity (signal decrease), % at 8.35 µM. NIH/3T3 viability, CellTiter-Glo ATP luminescence, 90 h. actives 14% (n = 5,600). shares compounds with T cruzi growth-1;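 active = mean signal decrease across replicates above about 35% based on untreated-well scatter, with enough replicates individually passing, limit read from the data; inconclusive = no rule stated though some were filed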;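 note: 0% = median of neutral control wells and 100% = median of positive control wells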
# NIH3T3 tox 2: kills mouse NIH/3T3 fibroblasts; shares compounds with T cruzi growth-1; NIH/3T3 viability, CellTiter-Glo ATP luminescence, 90 h; inhibition, % at 24.9 µM; actives 56% (n = 5,600);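 active = mean loss of cell viability signal at or above a set limit, and enough replicates individually reaching it; inconclusive = meets only the mean limit or only the replicate share; inactive = meets neither condition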;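 note: 0% = median of neutral control wells and 100% = median of positive control wells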
# Starred values were filed as active, the others as inactive; ? = inconclusive; . = not tested or not shown; + = active, no number.
SMILES,GASC1 inh,T cruzi growth-1,IDH1 mut inh,Pf Dd2 inh,T cruzi growth-2,T cruzi growth-3,NIH3T3 tox,NIH3T3 tox 2
CN(C)C(=O)[C@@H]1[C@@H](CO)[C@@H]2Cn3c(ccc(-c4ccccc4)c3=O)[C@H]1N2C(=O)C1CCC1,19.0,+,.,.,54.9,-19.2,-13.8,6.8
C/C=C/c1ccc(C2[C@@H]3CN(Cc4cccc(OC)c4)C[C@H]2N3)cc1 (some centres not stated),-0.3,.,.,-19.4,.,.,.,.
COc1ccccc1NC(=O)C(C)N1c2cccc3cccc(c23)S1(=O)=O (configuration not stated),.,.,0.0,.,.,.,.,.
C[C@H]1CN([C@@H](C)CO)C(=O)c2cccc(NC(=O)Nc3ccc(C(F)(F)F)cc3)c2O[C@H]1CN(C)Cc1ccc(C(F)(F)F)cc1,-1.4,94.0,.,-7.6,.,.,.,.
CC(C)NC(=O)N(C)C[C@H]1Oc2ccc(NC(=O)c3ccncc3)cc2C(=O)N([C@H](C)CO)C[C@H]1C,-3.0,27.0,-0.2,0.1,.,.,.,.
Cc1ccc(S(=O)(=O)Nc2ccc3c(c2)C(=O)N([C@H](C)CO)C[C@@H](C)[C@@H](CN(C)CC2CCCCC2)OCCCC[C@@H](C)O3)cc1,-0.5,?,0.2,-64.6,99.6*,101.0*,46.5*,104.0*
COc1ccc(CN(C)C[C@@H]2Oc3ccc(NC(=O)c4ccncc4)cc3CC(=O)N([C@H](C)CO)C[C@@H]2C)cc1,-0.9,49.3,-0.9,10.8,.,.,.,.
COc1ccccc1C#Cc1ccc2c(c1)[C@H]1[C@H](CCN1C(=O)c1ccc(F)cc1)[C@@H](CO)N2,-3.2,.,.,-65.0,.,.,.,.
C[C@@H]1CCCCO[C@H](CN(C)S(=O)(=O)c2ccc(Cl)cc2)[C@@H](C)CN([C@H](C)CO)C(=O)c2cc(N(C)C)ccc2O1,-0.6,19.5,.,-35.4,.,.,.,.
C[C@@H]1CCCCO[C@H](CN(C)Cc2ccc(Cl)c(Cl)c2)[C@@H](C)CN([C@@H](C)CO)C(=O)c2cc(NC(=O)CCC(F)(F)F)ccc2O1,0.7,98.2*,-0.1,-94.8*,?,113.7*,-15.0,105.9*
CN(C)C(=O)C[C@@H]1CC[C@H]2[C@@H](COC[C@H](O)CN2CC2CCCCC2)O1,-0.6,-11.7,.,9.4,.,.,.,.
C[C@H]1CN([C@@H](C)CO)S(=O)(=O)c2ccc(C#CCN(C)C)cc2O[C@@H]1CN(C)Cc1ccccc1F,-0.6,110.0*,0.2,-75.7,107.3*,91.3,5.0,104.9*
O=S(=O)(c1ccccc1F)N1CCCCN2[C@H](CO)[C@@H](c3ccc(-c4cccnc4)cc3)[C@@H]2C1,0.5,93.9,.,30.8,.,.,.,.
CC(C)C#Cc1ccc([C@H]2[C@@H](CO)N3CCCCN(C(=O)Nc4ccccc4)C[C@@H]23)cc1,-0.2,113.3*,.,6.6,107.5*,67.1,40.7*,33.8*
Cc1ccc(S(=O)(=O)Nc2ccc3c(c2)CC(=O)N([C@H](C)CO)C[C@H](C)[C@@H](CN(C)C(=O)Nc2cccc4ccccc24)O3)cc1,-2.4,25.8,-0.5,-15.7,.,.,.,.
C[C@H]1CN([C@@H](C)CO)C(=O)c2cc(-c3cncnc3)cnc2O[C@H]1CN(C)C(=O)CN1CCOCC1,1.7,.,0.1,19.3,.,.,.,.
Cc1cccc(-c2ccc([C@H]3[C@@H](CO)N4CCCCN(S(=O)(=O)c5ccccc5C)C[C@@H]34)cc2)c1,-1.5,111.2*,.,-12.8,112.3*,88.8,8.8,-2.5
CC=Cc1ccc2n(c1=O)C[C@@H]1[C@@H](CO)[C@H](C(=O)N3CCOCC3)N(Cc3ccccc3)[C@H]21 (mixture of isomers),1.2,100.9*,.,-4.0,100.4*,6.0,9.2,12.7
C[C@@H]1CN([C@@H](C)CO)C(=O)c2cccc(NC(=O)c3ccncc3)c2O[C@@H]1CN(C)CC1CCCCC1,-0.1,14.2,.,-17.6,.,.,.,.
COc1ccc(S(=O)(=O)Nc2ccc3c(c2)C(=O)N([C@@H](C)CO)C[C@H](C)[C@@H](CN(C)S(=O)(=O)c2ccc(Cl)cc2)OCCCC[C@@H](C)O3)cc1,-0.2,98.9*,-0.5,-74.8,101.3*,113.9*,-1.5,35.2*
CN(C)C(=O)c1cccc(-c2ccc([C@H]3[C@@H](CO)N4CCCCN(C(=O)C5CCC5)C[C@H]34)cc2)c1,-0.8,?,.,0.9,106.6*,90.0,12.6,14.8
C[C@H](CO)N1C[C@H](C)[C@H](CN(C)Cc2ccc(Oc3ccccc3)cc2)Oc2c(NC(=O)Nc3cccc4ccccc34)cccc2C1=O,-4.7,98.0*,-1.2,-77.9,99.3*,108.6*,19.2,?
Cc1noc(C)c1S(=O)(=O)Nc1ccc2c(c1)C(=O)N([C@@H](C)CO)C[C@H](C)[C@H](CN(C)CC1CC1)O2,-0.3,22.8,-1.2,-6.6,.,.,.,.
CCCN(C)C[C@@H]1OCCCC[C@@H](C)Oc2ccc(NS(=O)(=O)c3ccc(OC)cc3)cc2C(=O)N([C@@H](C)CO)C[C@@H]1C,-0.2,.,-1.6,.,.,.,.,.
C[C@H](CO)N1C[C@H](C)[C@@H](CN(C)C(=O)Nc2ccc(C(F)(F)F)cc2)OCCCC[C@H](C)Oc2ccc(NC(=O)NC3CCCCC3)cc2C1=O,1.5,112.8*,.,-78.8,104.9*,105.0*,6.0,11.2
SMILES,GASC1 inh,T cruzi growth-1,IDH1 mut inh,Pf Dd2 inh,T cruzi growth-2,T cruzi growth-3,NIH3T3 tox,NIH3T3 tox 2
COc1cccc(S(=O)(=O)Nc2ccc3c(c2)[C@@H]2C[C@H](CC(=O)NCc4ccccc4F)O[C@@H](CO)[C@@H]2O3)c1,7.1,70.8,-0.2,-79.5,.,.,.,.
C[C@H]1CN([C@@H](C)CO)C(=O)c2cc(/C=C/c3ccccc3)cnc2O[C@@H]1CN(C)S(=O)(=O)c1ccc(F)cc1,0.5,83.3*,-3.5,-61.3,100.0*,70.5,9.9,12.1
Cc1ccc(NC(=O)c2ccc(OC(=O)CN3C(=O)c4ccccc4C3=O)cc2)cc1,.,.,-0.2,.,.,.,.,.
COC(=O)c1cc(NC(=O)CSc2nc(C)nc3sc4c(c23)CCC4)cc(C(=O)OC)c1,.,.,-0.3,.,.,.,.,.
CCc1cnc(N2[C@H](C#N)[C@@H](c3ccc(C#CC(C)C)cc3)[C@@H]2CO)s1,-4.4,98.0*,.,-46.7,104.4*,109.7*,-2.8,43.0*
Cc1noc(C)c1S(=O)(=O)N(C)C[C@H]1OCCCC[C@H](C)Oc2ccc(NC(=O)Nc3cccc4ccccc34)cc2C(=O)N([C@H](C)CO)C[C@@H]1C,-1.5,115.6*,.,-41.5,100.7*,41.4,2.0,34.5*
CCCC(=O)N1CC2(CN(Cc3nccs3)C2)c2c([nH]c3cc(OC)ccc23)[C@H]1CO,-1.6,.,.,32.1,.,.,.,.
